Screening data as filed in PubChem.
Sampled rows, rich in hits. Any-hit rate of the full collection: about 2.1%.
RanGTP-Impb inh – disruptors of Ran-importin-beta complex formation – biochemical, FRET, CFP-Ran, YFP-importin-beta, homogeneous, primary screen; cell-free CFP-Ran/YFP-importin-beta FRET ratio; inhibition, % (no concentration beside the values); 300,000 compounds, 1.1% hits; AID 2216;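 active means more than half of the replicate wells show a fall in the fluorescence ratio signal beyond about 16%, limit read from the data, passing the limit was not always enough; inconclusive means exactly half of the replicate wells pass the set limit; inactive means fewer than half of replicates pass the limit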;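 further: 0% = DMSO wells and 100% = Ran loaded with GDP instead of GTP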
Runt-CBFb FRET – blocks binding of human RUNX1 Runt domain to CBFb; 220,000 compounds, 0.46% hits; inhibition, % at 20 µM; Cerulean-Runt/Venus-CBFb FRET ratio 530/480, 1 h; AID 1496;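 active means inhibition over about 50% at 20 µM in the single-dose screen, limit read from the data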;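 further: 0% = DMSO wells and 100% = excess unlabeled CBFb competitor control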
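Measured by: fluorescence energy transfer, 422 nm excitation, 530/480 nm emission; Assay system: Cerulean-Runt domain; Medium: Tris pH 7.5 buffer with BSA; Measure: loss of energy transfer signal; Controls: 5 µM unlabeled CBFb as full-inhibition high control; Incubation: protein complex preformed 1 h, compound exposure 1 h, room temperature, dark.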
Runt-SMMHC FRET – blocks binding of human RUNX1 Runt domain to CBFb-SMMHC | inhibition, % at 20 µM | Cerulean-Runt/Venus-CBFb-SMMHC FRET ratio 530/480, 1 h | AID 1434 | 220,000 compounds, 0.74% hits | Q01196+Q13951;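 active means mean inhibition across duplicate retests at 20 µM reaching about 50%, limit read from the data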;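 further: 0% = DMSO wells and 100% = wells with excess untagged CBFb-SMMHC; inhibitors lower the FRET ratio by blocking Runt binding to CBFb-SMMHC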
Calpain2 inh – inhibitors of pig calpain II | purified calpain II, fluorogenic peptide substrate, 30 min | inhibition, % at 16 µM | 220,000 compounds, 0.37% hits;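 active means inhibition above about 50%, limit read from the data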
FAS TE block – FAS thioesterase (human) inhibition; 360,000 compounds, 0.67% hits; inhibition, % at 15 µM; recombinant FAS-TE, OMFH fluorogenic substrate, fluorescence endpoint; AID 602261;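 active means compounds whose normalised, plate-corrected inhibition of enzyme fluorescence in the single-dose primary screen is 50% or more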;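 further: 0% = DMSO with enzyme and 100% = substrate without enzyme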
* = called active by the depositor; i = inactive; ? = inconclusive; / = no result given.

SMILES	RanGTP-Impb inh	Runt-CBFb FRET	Runt-SMMHC FRET	Calpain2 inh	FAS TE block
c1ccc(N2CCN(c3nc4ccccc4n4nnnc34)CC2)cc1	44*	15	31	-18	-3
Cc1ccc(NC(=O)CCC(=O)c2cc(C)sc2C)nc1	-6	/	/	/	-4
O=C(O)c1cccc(S(=O)(=O)Nc2ccccc2C(=O)NCCc2ccccc2)c1	-1	/	/	/	-5
c1ccc(CNc2c3ccccc3nc3ccccc23)cc1	91*	/	/	/	-6
Cc1ccc(OCC(=O)N/N=C/c2cccc3cccnc23)cc1	-3	/	/	/	4
CCOC(=O)C(C)/C(C)=N\Nc1ccc([N+](=O)[O-])cc1[N+](=O)[O-] (centres undefined)	-2	-3	-1	52*	21
CN1CCN(c2nc(-c3ccccc3)c3cc(Cl)ccc3n2)CC1	?	25	57*	i	10
COC(=O)c1cc(NC(=O)CN2C(=O)C(=O)N(C3CCCC3)C2=O)cc(C(=O)OC)c1	/	/	/	/	-7
c1nc2n(n1)C1=C(CCCC1)C1(CCCCC1)N2	15*	-1	0	19	0
CCCCn1c(SCC(=O)NC2CCCC2)nnc1-c1ccco1	5	/	/	/	-3
COCCN(C(=O)COC(=O)c1ccc2[nH]c(C)c(C)c2c1)c1c(N)n(Cc2ccccc2)c(=O)[nH]c1=O	4	/	/	/	-8
CC[C@@H]1CCC[C@@H](O)[C@@H](C)C(=O)O[C@H](C)[C@@H](C)C/C=C(C)/C(OC)=C\C(=O)N(C)C([C@@H](C)CC)C(=O)N(C)[C@@H](C(C)C)C(=O)N(C)[C@@H](COC)C(=O)N2CCC[C@H]2C(=O)N(C)[C@@H](C(C)C)C(=O)N2CCC[C@H]2C(=O)O1 (some centres undefined)	/	/	/	/	5
CCN(Cc1nc(-c2cccc(C)c2)no1)C(=O)c1ccc2c(c1)OCO2	2	/	/	/	11
COc1ccccc1NC(=O)CCN1C(=O)C2CC=CCC2C1=O (centres undefined)	3	/	/	/	-10
Cc1cc(=O)oc2cc3c(cc12)OCCN3	97*	10	44	i	-4
COc1ccc(Nc2nc(=O)c3cc([N+](=O)[O-])ccc3s2)cc1	-1	2	-1	60*	6
CCC(=O)Nc1nnc(SCC(=O)Nc2ccc(F)cc2)s1	4	1	2	-23	-4
CCCCCCCCCCCCCCCC[n+]1cccc2ccccc21	/	-17	-17	99*	-154
CCC(=O)Nc1cc(C)c(NC(=O)CCc2ccccc2)cn1	40*	29	89*	-8	-16
O=C(Cc1cn2ccsc2n1)Nc1nc2c(s1)CN(Cc1ccccc1)CC2	11	47	77*	-28	-14
COc1ccc(N(C(=O)c2ccco2)S(=O)(=O)c2cc(Cl)c(Cl)cc2Cl)cc1	1	2	5	54*	24
COc1ccc(/C(O)=C2/C(=O)C(=O)N(CCN3CCOCC3)C2c2ccccn2)cc1OC (centres undefined)	29*	1	12	16	-6
Cc1cc(/C=C2\SC(=S)N(Cc3ccco3)C2=O)c(C)n1-c1cccnc1	21*	-32	-163	-36	-62
CCOC(=O)CSc1nc(N2CCOCC2)c2c(c1C#N)CC(C)(C)N(C)C2	19*	60*	84*	-55	-5
Cc1ccc(-c2cc(N)n(-c3ccccc3)n2)cc1	?	-2	-9	14	1
SMILES	RanGTP-Impb inh	Runt-CBFb FRET	Runt-SMMHC FRET	Calpain2 inh	FAS TE block
COc1cc(NS(=O)(=O)c2ccc(NC(=S)NC(=O)c3sc4ccccc4c3Cl)cc2)nc(OC)n1	-2	6	-6	58*	-4
CCCCn1c(N)c(N(CC(C)C)C(=O)COC(=O)Cc2cccc(OC)c2)c(=O)[nH]c1=O	4	/	/	/	-6
Cc1ccc(OCCNC(=O)C2CC(=O)N(Cc3ccccc3)C2)cc1 (centres undefined)	/	/	/	/	-5
CC(=O)c1ccc(NC(=O)c2ccc(CNc3c(N4CCOCC4)c(=O)c3=O)cc2)cc1	-1	3	2	13	3
O=C/C(=C\Nc1ccc(S(=O)(=O)CCO)cc1)c1nc2cc(Cl)ccc2o1	22*	-4	-6	-89	6
O=C(Nc1ccn(CCCNCC(c2ccccc2)c2ccccc2)c(=O)n1)OCc1ccccc1	/	/	/	/	-1
COc1ccc(S(=O)(=O)Nc2ccc(C)c(S(=O)(=O)N3CCOCC3)c2)cc1[N+](=O)[O-]	/	/	/	/	-4
COCCN(C(=O)CSc1nnc(-c2ccccc2OC)o1)c1c(N)n(CC(C)C)c(=O)[nH]c1=O	/	/	/	/	-6
Cc1ccc(Oc2nc3c(C)cccn3c(=O)c2/C=C(\C#N)C(N)=O)cc1	12	46	64*	-22	18
Cc1c(O)ccc2c(CN3CCN(C/C=C/c4ccccc4)CC3)cc(=O)oc12	52*	44	81*	-29	3
O=C(N/N=C/c1ccccc1)NC1CCCCC1	1	0	-5	2	8
O=C1C(Cl)=C(N2CCCCC2)C(=O)C(Cl)=C1c1cnc(N2CCCCC2)s1	-5	30	43	-101	78*
c1ccc(CSc2nnc(-c3ccccc3)c(-c3ccccc3)n2)cc1	-2	/	/	/	22
Cc1ccc(C)c(OCC(=O)N(C)CC(=O)Nc2ccc(Cl)c(C(F)(F)F)c2)c1	/	/	/	/	28
CCc1nc2ccc(C(=O)N3CCN(S(=O)(=O)CC)CC3)cn2c1N(CCC(C)C)CCN(C)C	/	/	/	/	-6
Cc1cc(NC(=O)CCN2CCC(C(N)=O)CC2)ccc1Br	59*	2	2	6	-12
FC(F)(F)c1cccc(-c2nc3nc(Cl)c(Cl)nc3[nH]2)c1	43*	21	43	-141	-1
Cc1ccc(/C(O)=C2/C(=O)C(=O)N(CCN3CCOCC3)C2c2ccccn2)cc1 (centres undefined)	22*	9	8	-13	-8
O=C(Nc1ccc2c(c1)OCCO2)C(c1ccnc2ccccc12)N1CCN(C/C=C/c2ccccc2)CC1 (centres undefined)	/	/	/	/	5
CCN(CC)c1ccc(-c2nn3c(-c4cccnc4)nnc3s2)cc1	11	21	80*	-13	15
CCc1ccccc1NC(=O)CN(C)C(=O)c1cc(C2CC2)nc2c1cnn2C(C)C	/	/	/	/	-7
CN1C(=O)Cc2cc(S(=O)(=O)N3CCOCC3)ccc21	39*	0	3	-9	-6
COc1ccc(NC(=O)c2ccc(COc3ccccc3Br)o2)cc1OC	4	-8	-1	20	-3
O=C1c2ccccc2C(=O)N1CCCCN(C(=O)c1ccc([N+](=O)[O-])cc1)c1ccc(Cl)cc1	0	0	1	-36	-45
CCN1CCc2c(sc(NC(=O)c3ccc(S(=O)(=O)N(CC)c4ccccc4)cc3)c2C(N)=O)C1	72*	/	/	/	-21
COc1ccccc1-n1cc(C(=O)c2cc(Cl)ccc2O)cc(C#N)c1=O	7	0	-2	-42	6
Cc1ccc(C2C3CN(C(C)C)CC=C3C(C#N)=C(N)C2(C#N)C#N)cc1 (centres undefined)	63*	81*	63*	-186	-28
CC(=O)c1cccc(NC(=O)Nc2c(C)nn(C)c2C)c1	63*	0	-1	-2	-11
COC(=O)c1cc2c(=O)n3cccc(C)c3nc2n(Cc2cccnc2)c1=N	/	56*	57*	/	/
N#C/C(=C\c1c(N(Cc2ccccc2)Cc2ccccc2)nc2ccccn2c1=O)C(N)=O	0	3	7	4	14
